In series [1] the test system is ZIKV (FLR strain, Colombia, 2015). As to the kind of experiment: Anti-ZIKV. Particulars: Vero cells; for % inhibition of ZIKV at 10 μM: ZIKV FLV (FLR) strain, viral titer vs untreated. The class given is cell-based, Zika virus.
The next series concerns Vero cells. As to the kind of experiment: Cytotoxicity to Vero cells in the anti-ZIKV screen. The class given is cell-based, monkey. The conditions noted are these: 10 μM screen; in Table 2 printed in the % inhibition at 10 μM column. The method, boiled down: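 Cytopathic effect and cell death were scored by microscope, with MTT to quantitate viable cells. Compounds giving CPE-like phenotype or cell death at 10 μM were flagged as cytotoxic.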

The subject of a further series is ZIKV RNA. Kind of series: Quantitative RT-PCR of ZIKV RNA copies in supernatant of infected Vero cells. It counts as cell-based, Zika virus. The method in brief:
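Viral RNA was extracted with TRIzol from 50 μL of culture supernatant. One-step TaqMan RT-qPCR used ZIKV-specific primers and probe amplifying envelope gene region 3. ZIKV RNA was expressed as copies/mL, calculated from a standard curve.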

The next series concerns ZIKV. Kind of series: Anti-ZIKV activity in Vero cells with added glutathione. The class given is cell-based, Zika virus. The conditions noted are these: 1 mM GSH in culture media. The method, boiled down: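 ZIKV (FLR strain) infected Vero cells were given test compound in culture medium supplemented with 1 mM glutathione, a nucleophilic thiol, to test whether the compound acts by covalent reaction. Anti-ZIKV activity was read in the cell-based antiviral assay.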

A further series has as its system ZIKV (FLV strain). As to the kind of experiment: Time-of-addition. The class given is cell-based, Zika virus. The conditions noted are these: 1 μM, added together with virus, Vero cells.
In series [2] the test system is Zika virus NS5, NS3 and capsid proteins. Kind of series: Western blot of viral NS5, NS3 and capsid proteins in ZIKV-infected Vero cells. It counts as cell-based. The conditions noted are these: 48h.

Consider 20 compounds from paper PMC10463567 (Journal of medicinal chemistry, 2023).

“And” between values parts separate entries of the source, which are not always exact repeats. Equal values may be shown once. “Also recorded” adds a separate entry of the source. Where a name gives a salt, the structure may show the parent alone.

For “3-(3-tert-Butylphenyl)-2-[2-(1-naphthyl)ethenyl]-4(3H)-quinazolinone [Compound 19]”, in series [1] (10 μM, 10 µM), the “% inhibition of ZIKV at 10 μM” value is 68% and 68.4%.
Turning to “3-(3-tert-Butylphenyl)-2-[2-(3-methoxyl-2-pyridinyl)ethenyl]-4(3H)-quinazolinone [Compound 11]”, the “% inhibition of ZIKV at 10 μM” value in series [1] (10 μM) was determined as 0%.
On the same count and under the same terms, the same measure for “3-(3-tert-Butylphenyl)-2-[2-(4-trifluoromethyl-3-pyridinyl)ethenyl]-4(3H)-quinazolinone [Compound 3]”: 90.0%.
On to “6-(4-Methylpiperazin-1-yl)-3-(3-tert-butylphenyl)-2-(2,6-dimethoxystyryl)-4(3H)-quinazolinone [Compound 40]”, for which the “Cytotoxicity to Vero cells” value in the series on Vero cells was “Cytotoxic”.
Consider “6-(Piperidin-1-yl)-3-(3-tert-butylphenyl)-2-(2,6-dimethoxystyryl)-4(3H)-quinazolinone [Compound 39]”, for which, in series [1] (10 μM), the “% inhibition of ZIKV at 10 μM” value is on record as 96.8%.
As for `CCN(CC)c1ccc2nc(/C=C/c3cccc(OC)n3)n(-c3cccc(C(C)(C)C)c3)c(=O)c2c1` [Compound 1, 6-Diethylamino-3-(3-tert-butylphenyl)-2-[2-(6-methoxyl-2-pyridinyl)ethenyl]-4(3H)-quinazolinone], in series [1] (10 μM), the “fold activity enhancement to inhibit ZIKV replication compared to unsubstituted compound 11” value was ≥ 1,000 fold.
For `CC(C)(C)c1cccc(-n2c(/C=C/c3cccnc3)nc3ccccc3c2=O)c1` [Compound 12, 3-(3-tert-Butylphenyl)-2-[2-(3-pyridinyl)ethenyl]-4(3H)-quinazolinone], the “% inhibition of ZIKV at 10 μM” value in series [1] (10 μM) is “inactive”.
On the same count and under the same terms, the entry for `CC(C)(C)c1cccc(-n2c(/C=C/c3ccccc3)nc3ccccc3c2=O)c1` [Compound 15, 3-(3-tert-Butylphenyl)-2-(2-phenylethenyl)-4(3H)-quinazolinone] is “inactive”; for `COc1cccc(/C=C/c2nc3ccc(Cl)cc3c(=O)n2-c2cccc(C(C)(C)C)c2)n1` [Compound 20, 6-Chloro-3-(3-tert-butylphenyl)-2-[2-(6-methoxyl-2-pyridinyl)ethenyl]-4(3H)-quinazolinone] it is “inactive”; for `COc1ccc2nc(/C=C/c3cccc(OC)n3)n(-c3cccc(C(C)(C)C)c3)c(=O)c2c1` [Compound 21, 6-Methoxy-3-(3-tert-butylphenyl)-2-[2-(6-methoxyl-2-pyridinyl)ethenyl]-4(3H)-quinazolinone] it is “inactive”.
For `COc1cccc(/C=C/c2nc3ccc(N4CCCCC4)cc3c(=O)n2-c2cccc(C(C)(C)C)c2)n1` [Compound 22, 6-(Piperidin-1-yl)-3-(3-tert-butylphenyl)-2-[2-(6-methoxyl-2-pyridinyl)ethenyl]-4(3H)-quinazolinone], in the series on ZIKV RNA, the “ZIKV RNA copies in the supernatant” value is recorded as “dose-dependently reduce”.
`COc1cccc(/C=C/c2nc3ccc(N4CCNCC4)cc3c(=O)n2-c2cccc(C(C)(C)C)c2)n1` [Compound 25, 6-(Piperazin-1-yl)-3-(3-tert-butylphenyl)-2-[2-(6-methoxyl-2-pyridinyl)ethenyl]-4(3H)-quinazolinone hydrochloride]: the “Cytotoxicity to Vero cells” value in the series on Vero cells is “significant cytotoxicity; also recorded: Cytotoxic”.
For `COc1cccc(/C=C/c2nc3ccc(N4CCN(C)CC4)cc3c(=O)n2-c2cccc(C(C)(C)C)c2)n1` [Compound 26, 6-(4-Methylpiperazin-1-yl)-3-(3-tert-butylphenyl)-2-[2-(6-methoxyl-2-pyridinyl)ethenyl]-4(3H)-quinazolinone], in the series on Vero cells, the “Cytotoxicity to Vero cells” value is given as “Cytotoxic”.
With `COc1cccc(/C=C/c2nc3ccc(N4CCOCC4)cc3c(=O)n2-c2cccc(C(C)(C)C)c2)n1` [Compound 27, 6-Morpholino-3-(3-tert-butylphenyl)-2-[2-(6-methoxyl-2-pyridinyl)ethenyl]-4(3H)-quinazolinone], the “anti-ZIKV activity in the presence of GSH” value with ZIKV is on record as “not affected”. The “ZIKV RNA copies in the supernatant” value in the series on ZIKV RNA is “dose-dependently reduce”. Also, in the series with ZIKV (FLV strain), the “viral titer reduction, 2h-pretreatment” value is reported as at least 90%. In addition, in the series on Vero cells, the “Cytotoxicity to Vero cells” value was “without cytotoxicity”. Besides, in series [1] (ZIKV-FLR, EC50 comparison), the “fold more potent antiviral activity than compound 22” value is ~ 4 ×. Moreover, the “cellular levels of viral NS5, NS3 and capsid proteins” value in series [2] is on record as “significantly reduce”.
As for `COc1cccc(/C=C/c2nc3ccc(N4CCC(N5CCOCC5)CC4)cc3c(=O)n2-c2cccc(C(C)(C)C)c2)n1` [Compound 28, 6-(4-Morpholinopiperidin-1-yl)-3-(3-tert-butylphenyl)-2-[2-(6-methoxyl-2-pyridinyl)ethenyl]-4(3H)-quinazolinone], in the series with Vero cells, the “Cytotoxicity to Vero cells” value is listed as “without cytotoxicity”.
Take `COc1cccc(/C=C/c2nc3ccc(-c4ccncc4)cc3c(=O)n2-c2cccc(C(C)(C)C)c2)n1` [Compound 29, 6-(Pyridin-4-yl)-3-(3-tert-butylphenyl)-2-[2-(6-methoxypyridin-2-yl)vinyl]-4(3H)-quinazolinone dihydrochloride]: the “% inhibition of ZIKV at 10 μM” value in series [1] (10 μM) was “inactive”.
Take `COc1cccc(-c2ccc3nc(/C=C/c4cccc(OC)n4)n(-c4cccc(C(C)(C)C)c4)c(=O)c3c2)c1` [Compound 30, 6-(3-Methoxyphenyl)-3-(3-tert-butylphenyl)-2-[2-(6-methoxypyridin-2-yl)vinyl]-4(3H)-quinazolinone]: the “% inhibition of ZIKV at 10 μM” value in series [1] (10 μM) was “inactive”.
With `CC(C)(C)c1cccc(-n2c(/C=C/c3ccc(C(F)(F)F)cc3)nc3ccc(N4CCCCC4)cc3c2=O)c1` [Compound 36], in series [1] (10 μM, 10 µM), the “% inhibition of ZIKV at 10 μM” value was 90%.
As for `COc1cccc(CCc2nc3ccc(N4CCCCC4)cc3c(=O)n2-c2cccc(C(C)(C)C)c2)n1` [Compound 53, 6-(Piperidin-1-yl)-3-(3-tert-butylphenyl)-2-[2-(6-methoxypyridin-2-yl)ethyl]-4(3H)-quinazolinone], in series [1] (10 μM), the “% inhibition of ZIKV at 10 μM” value was “inactive”.
On the same count and under the same terms, the same measure for `COc1cccc(CCc2nc3ccc(N4CCOCC4)cc3c(=O)n2-c2cccc(C(C)(C)C)c2)n1` [Compound 54, 6-Morpholino-3-(3-tert-butylphenyl)-2-[2-(6-methoxypyridin-2-yl)ethyl]-4(3H)-quinazolinone]: “inactive”.
